Measured values: ChEMBL document CHEMBL1649550, “Antibacterial properties and mode of action of a short acyl-lysyl oligomer” (2009)
Active and inactive are the calls of the source. The rule behind the calls is not given here.

system: Staphylococcus aureus; test: Antibacterial activity against Staphylococcus aureus ATCC 29213 assessed as disruption of plasma membrane permeability at 4 times MIC by ethidium bromide uptake assay; format: functional, organism-based
In short: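 S. aureus grown overnight in LB at 37°C to OD620 of 1, washed twice in PBS and resuspended in PBS with 0.5% glucose, then 10 min at 37°C. Cells added to EtBr (final 1.0 μg/ml) with compound (serial twofold concentrations), Triton 0.01% final, or antibiotic at 4× MIC. Fluorescence followed over time (ex 530, em 645 nm).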

| Molecule | Activity |
| --- | --- |
| GENTAMICIN | inactive |
| O=C(O)c1cn(C2CC2)c2cc(N3CCNCC3)c(F)cc2c1=O | inactive |
| CN(C)[C@@H]1C(O)=C(C(N)=O)C(=O)[C@@]2(O)C(O)=C3C(=O)c4c(O)cccc4[C@@](C)(O)[C@H]3C[C@@H]12 | inactive |
